{
  "source": "paper PMC12977181",
  "about": "(Journal of natural products, 2025)",
  "key": {"[1]": {"tested_on": "primary mouse DRG neurons", "test": "Functional calcium imaging in primary mouse DRG neurons", "assay_type": "cell-based", "conditions": "10 μM Ver E", "summary_of_the_method": "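DRGs from an 18-week-old male Nestin-Cre × Cre-dependent GCaMP6f mouse were digested with papain (15 IU/mL) plus collagenase (2.25 mg/mL) at 37 °C for 20 min and plated at 450,000–500,000 cells/mL in Neurobasal A. Imaging ran 24 h later with FITC optics. Maximum fluorescence was taken during direct 10 μM exposure and during SOCE, against 0.1% DMSO vehicle. Unpaired two-tailed t tests; SEM; n = cells.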"}, "[2]": {"tested_on": "hiPSC-derived nociceptors", "test": "Multiwell microelectrode array", "assay_type": "cell-based, human"}, "p-eIF2α": {"tested_on": "p-eIF2α", "test": "Immunocytochemistry of p-eIF2α in primary mouse DRGs", "assay_type": "cell-based", "conditions": "approximately 16 h, vs vehicle (0.01% DMSO)", "summary_of_the_method": "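Primary mouse DRG neurons were cultured overnight in Neurobasal A, then exposed for ~16 h to test compounds (30–1000 nM) or 0.01% DMSO. Cells were formalin-fixed, blocked in 10% goat serum with 0.1% Triton X-100, and immunostained for p-eIF2α (Alexa 555) and peripherin (Alexa 488) with DAPI. p-eIF2α was quantified as mean gray intensity in peripherin-positive neurons. One-way ANOVA with Tukey's test; mean ± SEM.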"}, "HEK293 cells [3]": {"tested_on": "HEK293 cells", "test": "Cytotoxicity in HEK293 cells, resazurin reduction assay", "assay_type": "cell-based", "conditions": "24 h; for cell death at 30 μM: resazurin (Figure 7A); for LD50: 0.03-30 μM, logarithmic nonlinear regression curve (Figure 7B)"}, "[4]": {"tested_on": "mice with neuropathic pain", "conditions": "through σ2R/TMEM97; cited from earlier work"}, "HEK293 cells [5]": {"tested_on": "HEK293 cells", "conditions": "cited from earlier work"}, "breast cancer cell lines": {"tested_on": "breast cancer cell lines", "conditions": "cited from earlier work"}},
  "note": "Entries after “also recorded” stand apart in the source; their conditions may differ. Like-named read-outs stand apart in the source and are kept apart here.",
  "data": [
    {"compound": "C#CCCC[C@H]1OC(=O)[C@H](C(C)C)N(C)C(=O)[C@@H]2CCCN2C(=O)[C@H]([C@@H](C)CC)OC(=O)[C@H]([C@@H](C)CC)N(C)C(=O)[C@H]([C@@H](C)CC)NC(=O)[C@H]1C", "note": "[Ver E, veraguamide E]", "values": [
      {"measurement": "Maximum fluorescence during the SOCE response (mean)", "setting": "[1]; 0.1% DMSO, max ΔF/F0, after reintroduction of extracellular Ca2+, vehicle mean = 2.126, no significant difference", "value": 1.929},
      {"measurement": "DRG excitability during coapplication with thapsigargin, in words", "setting": "[1]; compared to thapsigargin alone, P < 0.01", "value": "significantly increased DRG excitability"},
      {"measurement": "SOCE response, in words", "setting": "[1]; upon reintroduction of extracellular Ca2+", "value": "no significant change"},
      {"measurement": "neuronal activity at 24 h, in words", "setting": "[2]; 30 μM, 37 °C, 24-h time point", "value": "returning to baseline"},
      {"measurement": "effect on activity at 42 °C (heat ramp 37 to 42 °C), in words", "setting": "[2]; 42 °C, Ver E vs vehicle (DMSO)", "value": "no significant effect; also recorded: nonsignificant decrease"},
      {"measurement": "p-eIF2α levels (mean gray intensity), in words", "setting": "p-eIF2α; Ver E 100 nM", "value": "No observable differences"},
      {"measurement": "p-eIF2α levels (mean gray intensity), in words", "setting": "p-eIF2α; Ver E 1000 nM", "value": "No observable differences"},
      {"measurement": "cytotoxicity, in words", "setting": "HEK293 cells [3]; 0.03 μM to 30 μM, resazurin", "value": "no evidence of cytotoxicity"},
      {"measurement": "cell death at 30 μM", "setting": "HEK293 cells [3]", "value": "no cytotoxicity"},
      {"measurement": "LD50", "setting": "HEK293 cells [3]; resazurin", "value": "no detectable LD50"}
    ]},
    {"compound": "OCCCN1CCC2CC1c1cc(-c3ccc(C(F)(F)F)cc3)ccc12", "note": "(stereo not shown) [FEM-1689, reference compound]", "values": [
      {"measurement": "p-eIF2α expression (mean gray intensity), in words", "setting": "p-eIF2α; FEM-1689 30 nM", "value": "marked reduction"},
      {"measurement": "analgesic effect, in words", "setting": "[4]", "value": "drives analgesic responses"}
    ]},
    {"compound": "C[C@@H]1CC[C@@]2(OC1)O[C@H]1[C@@H](O)[C@H]3[C@@H]4CC[C@H]5C[C@@H](O[C@@H]6O[C@H](CO)[C@H](O[C@@H]7O[C@H](CO)[C@@H](O)[C@H](O[C@@H]8OC[C@@H](O)[C@H](O)[C@H]8O)[C@H]7O[C@@H]7O[C@H](CO)[C@H](O)[C@H](O[C@@H]8O[C@H](CO)[C@@H](O)[C@H](O)[C@H]8O)[C@H]7O)[C@H](O)[C@H]6O)[C@H](O)C[C@]5(C)[C@H]4CC[C@]3(C)[C@H]1[C@@H]2C", "note": "[digitonin, reference compound]", "values": [
      {"measurement": "cell death at 30 μM", "setting": "HEK293 cells [3]", "value": 100, "unit": "%"},
      {"measurement": "LD50", "setting": "HEK293 cells [3]; resazurin", "value": 9.68, "unit": "µM"}
    ]},
    {"compound": "veraguamide C", "values": [
      {"measurement": "cytotoxicity, in words", "setting": "HEK293 cells [5]", "value": "nontoxic"},
      {"measurement": "cytotoxicity, in words", "setting": "breast cancer cell lines", "value": "mild cytotoxicity"}
    ]}
  ]
}
